Results pooled from the literature.
Lines come from different studies, so protocols differ.
Target: cGMP-dependent protein kinase 1 (PRKG1, Homo sapiens, UniProt Q13976)
Sequence (Q13976 1-671, as in one of the studies): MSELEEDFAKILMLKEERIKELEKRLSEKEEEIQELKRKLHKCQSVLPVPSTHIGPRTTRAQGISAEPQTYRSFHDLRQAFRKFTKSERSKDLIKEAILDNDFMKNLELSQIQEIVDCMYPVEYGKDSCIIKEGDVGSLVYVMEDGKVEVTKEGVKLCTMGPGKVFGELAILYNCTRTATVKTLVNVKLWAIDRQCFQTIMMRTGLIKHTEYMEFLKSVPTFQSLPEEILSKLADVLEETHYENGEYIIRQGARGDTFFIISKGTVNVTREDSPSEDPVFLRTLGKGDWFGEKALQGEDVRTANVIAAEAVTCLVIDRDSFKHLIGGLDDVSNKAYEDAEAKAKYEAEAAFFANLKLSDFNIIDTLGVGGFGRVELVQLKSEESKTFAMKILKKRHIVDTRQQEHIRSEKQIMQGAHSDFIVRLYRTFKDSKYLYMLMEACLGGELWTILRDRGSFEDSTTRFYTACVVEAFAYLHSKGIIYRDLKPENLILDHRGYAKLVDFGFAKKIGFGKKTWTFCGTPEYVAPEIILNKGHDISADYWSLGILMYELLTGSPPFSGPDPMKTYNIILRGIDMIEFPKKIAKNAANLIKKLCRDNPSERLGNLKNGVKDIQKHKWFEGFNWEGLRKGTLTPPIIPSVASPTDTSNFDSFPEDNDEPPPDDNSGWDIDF

Cn1cnc(Br)c1C1=CN(c2ncnc3[nH]cnc23)CCS1
inhibition (enzyme activity, inhibitor, radiometric; 50 nM): 72.1%

CNC(=O)Nc1ccc2c(c1)CC[C@@]21OC(=O)N(CC(=O)N(Cc2ccc(F)cc2)[C@@H](C)C(F)(F)F)C1=O
remaining binding (cell-free assay, competition with immobilised ligand; 1 µM): 100%

CCCOc1ccc(OC)c(F)c1C(=O)c1ccc(C(=O)N[C@@H]2CNC[C@H]2NC(=O)c2ccc3[nH]ncc3c2)cc1
remaining activity (enzyme activity, inhibitor; 0.75 µM): 0%

Cc1ccc(C(=O)Nc2ccc(CN3CCN(C)CC3)c(C(F)(F)F)c2)cc1C#Cc1cnc2cccnn12
remaining activity (enzyme activity, inhibitor; 23.5 nM): 72%

CCCS(=O)(=O)Nc1ccc(F)c(C(=O)c2c[nH]c3ncc(-c4ccc(Cl)cc4)cc23)c1F
inhibition (enzyme activity, inhibitor; 1 µM): < 10%

C[C@H](c1ccc(F)cc1)N(Cc1cccc(C(=O)O)c1)C(=O)c1cnc2ccccc2c1
remaining binding (cell-free assay, competition with immobilised ligand; 1 µM): 100%

Cc1cc(NC(=O)c2cccc3cc(-c4cccc5[nH]nc(N)c45)ccc23)ccc1F
activity vs control (enzyme activity, inhibitor; 0.1 µM): 122%

Cc1cc(-n2nc(Cc3cc(F)cc(C(F)(F)F)c3)nc2C)ccc1C(N)=O
remaining binding (cell-free assay, competition with immobilised ligand; 1 µM): 100%

COc1cc2ncnc(Nc3ccc(Oc4ccccc4)cc3C)c2cc1OC
inhibition (enzyme activity, inhibitor; 1 µM): 1%

CC/C(=N\NC(=O)NCc1cccc(O)c1)c1ccc(O)c(C)c1O
inhibition (enzyme activity, inhibitor; 0.1 µM): 55.7%

Cc1ccc(C(=O)NCc2ccsc2)cc1C#Cc1cn(C(C)C)c2ncnc(N)c12
activity vs control (enzyme activity, inhibitor; 1 µM): 87%

c1ccc(N2CCN(Cc3nc4ccccc4[nH]3)CC2)nc1
remaining binding (binding, competition with immobilised ligand; 1 µM): 100%

CNC(=O)c1cc(Oc2ccc(NC(=O)Nc3ccc(Cl)c(C(F)(F)F)c3)cc2)ccn1
inhibition (enzyme activity, inhibitor; 10 µM): -2%

CC(C)c1ccc(NC(=O)c2cccs2)c(-c2nc3ccccc3[nH]c2=O)c1
activity vs control (enzyme activity, inhibitor; 1 µM): 123%

Cc1nc(C2CCN(C(=O)c3ccc(OC(F)(F)F)cc3N)CC2)c2ncc(N3CCN(C)CC3)cc2n1
remaining binding (cell-free assay, competition with immobilised ligand; 1 µM): 100%

CC(C)(C)c1nc2c(s1)c1nc(N)ncc1c1ccc(NS(=O)(=O)c3c(F)cccc3F)c(F)c12
remaining activity (enzyme activity, inhibitor, radiometric; 1 µM): 99%
